Experimental data of several laboratories.
Protocols differ between the studies behind these lines.
Organism: Pichia kudriavzevii
Observed: microbial growth
Strain: ATCC6258

| SMILES | technique | time | MIC |
| --- | --- | --- | --- |
| OC(Cn1cncn1)(Cn1cncn1)c1ccc(F)cc1F | broth dilution |  | 32 µg/mL |
| CCCCCCCCCN1CCNCC1 | broth dilution | 48 h | 31.3 µg/mL |
| CCCCCCCOc1c(OC)cc(NC(C)CCCN)c2nc(C(C)(C)C)cc(C)c12 (stereo not drawn) |  |  | 5 µg/mL |
| C=C(C)[C@@H]1CC[C@]2(C)CC[C@]3(C)[C@H](CC[C@@H]4[C@@]5(C)CC[C@H](O)C(C)(C)[C@@H]5CC[C@]43C)[C@@H]12 | broth dilution | 48 h | 250 µg/mL |
| CCCCCCCCCCCCCCN1CCNCC1 | broth dilution | 48 h | 0.975 µg/mL |
| CCCCCOc1c(OC)cc(NC(C)CCCNC(=O)C(N)Cc2ccccc2)c2nc(C(C)(C)C)ccc12 (stereo not drawn) |  |  | 10 µg/mL |
| CCCCCCCCCCN1CCNCC1 | broth dilution | 48 h | 7.8 µg/mL |
| CCCCCOc1c(OC)cc(NC(C)CCCNC(=O)C(N)CC(C)C)c2nc(C(C)(C)C)ccc12 (stereo not drawn) |  |  | 10 µg/mL |
| OC(CNCCN1CCOCC1)(Cn1cncn1)c1ccc(F)cc1F (stereo not drawn) | broth dilution | 48 h | > 31.3 µg/mL |
| CCCCCCOc1c(OC)cc(NC(C)CCCN)c2nc(C(C)(C)C)cc(C)c12 (stereo not drawn) |  |  | 5 µg/mL |
| C=C(C)[C@@H]1CC[C@]2(C)CC[C@]3(C)[C@H](CC[C@@H]4[C@@]5(C)CCC(=O)C(C)(C)[C@@H]5CC[C@]43C)[C@@H]12 | broth dilution | 48 h | 500 µg/mL |
| C[C@@H]1[C@H](O)[C@@H](C)/C=C/C=C/C=C/C=C/C=C/C=C/C=C/[C@H](O[C@@H]2O[C@H](C)[C@@H](O)[C@H](N)[C@@H]2O)C[C@@H]2O[C@](O)(C[C@@H](O)C[C@@H](O)[C@H](O)CC[C@@H](O)C[C@@H](O)CC(=O)O[C@H]1C)C[C@H](O)[C@H]2C(=O)O |  |  | 1.35 µM |
